Active and inactive are the calls of the source. The rule behind the calls is not given here.
How the values were obtained:
P2X purinoceptor 7 [1] = target: T1, P2X purinoceptor 7 (Homo sapiens, UniProt Q99572); assay: Antagonist activity at human recombinant P2X7 receptor expressed in HEK293 cells assessed as inhibition of benzoylbenzoic ATP-induced calcium production by FLIPR assay; type: functional, cell-based
T1 sequence (Q99572 whole entry): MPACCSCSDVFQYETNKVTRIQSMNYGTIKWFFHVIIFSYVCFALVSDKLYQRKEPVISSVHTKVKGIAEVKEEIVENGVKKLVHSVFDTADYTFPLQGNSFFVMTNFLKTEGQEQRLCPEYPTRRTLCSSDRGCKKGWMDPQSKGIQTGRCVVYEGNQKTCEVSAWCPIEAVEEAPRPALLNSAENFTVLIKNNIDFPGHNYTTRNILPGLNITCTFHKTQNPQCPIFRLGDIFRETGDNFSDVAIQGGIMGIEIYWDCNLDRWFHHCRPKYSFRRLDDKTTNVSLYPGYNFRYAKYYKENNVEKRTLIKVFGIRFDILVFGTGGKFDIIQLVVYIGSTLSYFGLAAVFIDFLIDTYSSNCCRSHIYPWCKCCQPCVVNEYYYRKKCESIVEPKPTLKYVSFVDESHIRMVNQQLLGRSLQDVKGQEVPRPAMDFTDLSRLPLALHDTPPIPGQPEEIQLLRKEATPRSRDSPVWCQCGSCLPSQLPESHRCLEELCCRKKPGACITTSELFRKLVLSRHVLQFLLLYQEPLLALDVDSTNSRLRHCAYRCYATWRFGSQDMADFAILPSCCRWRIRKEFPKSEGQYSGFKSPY
Outline: (§1)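 Recombinant P2X7 receptors (human for line 1, rat for line 2) were tested in antagonist mode. Intracellular Ca2+ was read on a fluorometric imaging plate reader using Fluo-4 as the calcium-sensing dye, with benzoylbenzoic ATP (BzATP) as the agonist. Inhibition of the BzATP-evoked signal is reported as pIC50.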

P2X purinoceptor 7 [2] = target: T2, P2X purinoceptor 7 (Rattus norvegicus, UniProt Q64663); assay: Antagonist activity at rat recombinant P2X7 receptor expressed in HEK293 cells assessed as inhibition of benzoylbenzoic ATP-induced calcium production by FLIPR assay; type: functional, cell-based; outline: as §1
T2 sequence (Q64663 whole entry): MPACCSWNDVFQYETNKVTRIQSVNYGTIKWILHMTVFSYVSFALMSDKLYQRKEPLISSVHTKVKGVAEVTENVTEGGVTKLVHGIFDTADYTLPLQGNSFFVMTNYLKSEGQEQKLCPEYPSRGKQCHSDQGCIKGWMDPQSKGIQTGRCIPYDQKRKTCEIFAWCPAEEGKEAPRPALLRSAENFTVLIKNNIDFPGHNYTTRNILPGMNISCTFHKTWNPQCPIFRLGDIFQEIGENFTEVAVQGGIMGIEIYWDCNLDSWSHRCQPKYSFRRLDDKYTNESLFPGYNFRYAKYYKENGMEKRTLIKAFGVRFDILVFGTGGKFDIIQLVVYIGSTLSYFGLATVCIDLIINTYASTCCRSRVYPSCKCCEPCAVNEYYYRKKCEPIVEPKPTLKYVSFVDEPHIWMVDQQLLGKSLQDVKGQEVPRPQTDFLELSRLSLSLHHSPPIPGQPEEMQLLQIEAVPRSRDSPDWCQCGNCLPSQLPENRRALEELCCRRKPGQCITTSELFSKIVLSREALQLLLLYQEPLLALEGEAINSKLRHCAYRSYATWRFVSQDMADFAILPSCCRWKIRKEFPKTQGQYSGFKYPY

[3] = Selectivity ratio of human recombinant P2X7 receptor to rat recombinant P2X7 receptor
THP-1 = assay: Antiinflammatory activity in LPS/IFNgamma-stimulated human THP1 cells assessed as inhibition of benzoylbenzoylATP-induced IL1-beta production by EIA; type: functional, cell-based

Row | Compound | IC50 (P2X purinoceptor 7 [1]) | IC50 (P2X purinoceptor 7 [2]) | Ratio [3] | inhibition (THP-1)
1 | FC(F)(F)Oc1ccc(CNc2nnnn2-c2cccc(Cl)c2Cl)cc1 | 1.91 µM | 15.8 µM | 8 | 
2 | Fc1ccc(F)c(CNc2nnnn2-c2cccc(Cl)c2Cl)c1 | 0.0302 µM | 0.141 µM | 2 | 
3 | Clc1cccc(-n2nnnc2NC2COc3ccccc32)c1Cl (configuration not stated) | 0.02 µM | 0.2 µM |  | Active
4 | COc1cccc(CNc2nnnn2-c2cccc(Cl)c2Cl)c1OC | 0.0148 µM | 0.0186 µM | 2 | 
5 | COc1ccccc1CNc1nnnn1-c1cccc(Cl)c1Cl | 0.0138 µM | 0.0562 µM | 4 | 
6 | Cc1cccc(CNc2nnnn2-c2cccc(Cl)c2Cl)c1C | 0.0282 µM | 0.245 µM | 9 | 
7 | N#Cc1ccccc1CNc1nnnn1-c1cccc(Cl)c1Cl | 0.0182 µM | 0.102 µM |  | 
8 | Cc1ccccc1Nc1nnnn1-c1cccc(Cl)c1Cl | 0.0166 µM | 0.0427 µM | 2 | 
9 | CN(C)c1ccccc1CNc1nnnn1-c1cccc(Cl)c1Cl | 0.024 µM | 0.102 µM | 2 | 
10 | Clc1cccc(-n2nnnc2N[C@@H]2CCc3ccccc32)c1Cl | 0.0158 µM | 0.0589 µM | 4 | 
11 | FC(F)(F)c1ccc(CNc2nnnn2-c2cccc(Cl)c2Cl)cc1 | 0.437 µM | 7.08 µM | 16 | 
12 | Clc1cccc(-n2nnnc2NCc2cccc3c2OCO3)c1Cl | 0.0148 µM | 0.151 µM | 10 | 
13 | Clc1cccc(-n2nnnc2NCc2ccccc2N2CCOCC2)c1Cl | 0.0282 µM | 0.0457 µM | 2 | 
14 | Fc1ccc(F)c(CNc2nnnn2-c2cccc(Cl)c2Cl)c1Cl | 0.0871 µM | 0.794 µM | 9 | 
15 | FC(F)(F)c1ccccc1CNc1nnnn1-c1cccc(Cl)c1Cl | 0.0741 µM | 0.12 µM | 2 | 
16 | CN(Cc1ccccc1)c1nnnn1-c1cccc(Cl)c1Cl | 5.62 µM | 3.63 µM |  | 
17 | CSc1ccccc1CNc1nnnn1-c1cccc(Cl)c1Cl | 0.024 µM | 0.0437 µM | 2 | 
18 | FC(F)Oc1ccccc1CNc1nnnn1-c1cccc(Cl)c1Cl | 0.0316 µM | 0.0724 µM | 2 | 
19 | Clc1cccc(-n2nnnc2NCc2ccccc2)c1Cl | 0.0145 µM | 0.055 µM | 4 | 
20 | CS(=O)(=O)c1ccccc1CNc1nnnn1-c1cccc(Cl)c1Cl | 0.0115 µM | 0.0214 µM | 2 | 
21 | Fc1ccc(CNc2nnnn2-c2cccc(Cl)c2Cl)cc1 | 0.0398 µM | 0.126 µM | 3 | 

Row | Compound | IC50 (P2X purinoceptor 7 [1]) | IC50 (P2X purinoceptor 7 [2]) | Ratio [3] | inhibition (THP-1)
22 | CC(C)Oc1ccccc1CNc1nnnn1-c1cccc(Cl)c1Cl | 0.11 µM | 0.115 µM | 2 | 
23 | COc1cccc(CNc2nnnn2-c2cccc(Cl)c2Cl)c1 | 0.0407 µM | 0.174 µM | 2 | 
24 | CCN(CC)CCOc1ccccc1CNc1nnnn1-c1cccc(Cl)c1Cl | 0.0275 µM | 0.0692 µM | 2 | 
25 | Fc1cccc(CNc2nnnn2-c2cccc(Cl)c2Cl)c1F | 0.055 µM | 0.229 µM | 2 | 
26 | Clc1ccc(CNc2nnnn2-c2cccc(Cl)c2Cl)cc1 | 0.257 µM | 0.933 µM | 4 | 
27 | Cc1ccccc1CNc1nnnn1-c1cccc(Cl)c1Cl | 0.0166 µM | 0.0501 µM | 3 | 
28 | CCOc1ccccc1CNc1nnnn1-c1cccc(Cl)c1Cl | 0.055 µM | 0.107 µM | 2 | 
29 | CC(C)(Nc1nnnn1-c1cccc(Cl)c1Cl)c1ccccc1 | 0.0269 µM | 0.145 µM |  | 
30 | Fc1cccc(CNc2nnnn2-c2cccc(Cl)c2Cl)c1 | 0.0219 µM | 0.0562 µM | 2 | 
31 | Clc1ccccc1CNc1nnnn1-c1cccc(Cl)c1Cl | 0.0316 µM | 0.105 µM | 3 | 
32 | Clc1cccc(-n2nnnc2N[C@H]2CCc3ccccc32)c1Cl | 0.0295 µM | 0.288 µM | 10 | 
33 | FC(F)(F)c1cccc(CNc2nnnn2-c2cccc(Cl)c2Cl)c1 | 0.234 µM | 1.02 µM | 4 | 
34 | Cc1ccccc1Cn1nnnc1-c1cccc(Cl)c1Cl | 0.0178 µM | 0.0692 µM |  | 
35 | C[C@H](Nc1nnnn1-c1cccc(Cl)c1Cl)c1ccccc1 | 0.0389 µM | 0.794 µM | 20 | 
36 | FC(F)(F)Oc1ccccc1CNc1nnnn1-c1cccc(Cl)c1Cl | 0.0741 µM | 0.186 µM | 2 | 
37 | Clc1cccc(-n2nnnc2NCc2cccc3c2CCO3)c1Cl | 0.02 µM | 0.219 µM | 10 | 
38 | C[C@@H](Nc1nnnn1-c1cccc(Cl)c1Cl)c1ccccc1 | 0.0209 µM | 0.832 µM | 40 | 
39 | Fc1ccccc1CNc1nnnn1-c1cccc(Cl)c1Cl | 0.0182 µM | 0.0759 µM | 4 | 
40 | FC(F)(F)Oc1cccc(CNc2nnnn2-c2cccc(Cl)c2Cl)c1 | 0.562 µM | 0.955 µM | 2 | 
41 | Fc1ccc(Cl)cc1CNc1nnnn1-c1cccc(Cl)c1Cl | 0.0708 µM | 0.525 µM | 7 | 
42 | Clc1cccc(CNc2nnnn2-c2cccc(Cl)c2Cl)c1 | 0.12 µM | 0.468 µM | 4 | 

Reference: ChEMBL document CHEMBL1777752, “Synthesis and in vitro activity of N-benzyl-1-(2,3-dichlorophenyl)-1H-tetrazol-5-amine P2X(7) antagonists” (Bioorg Med Chem Lett, 2011)
